The target of test [1] is Translocator protein (Rattus norvegicus, UniProt P16257). Kind of test: Displacement of [3H]PK11195 from TSPO in rat kidney mitochondrial membranes. The format is cell membranes.
For test [2], the species on record is Homo sapiens. Briefly: Binding affinity to Central-type benzodiazepine receptor (unknown origin).
Test [3] has as its target Translocator protein (Rattus norvegicus) (UniProt P16257). Kind of test: Displacement of [3H]PK11195 from TSPO in rat kidney mitochondrial membranes at 1 uM. The format is cell membranes. In outline: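 Competition binding against 0.6 nM [³H]PK11195 in crude rat kidney mitochondrial membranes, 50 mM Tris–HCl pH 7.4. Six compound concentrations spanning 0.05 nM–20 μM, each in triplicate. IC50 from displacement curves, converted to Ki by Cheng–Prusoff. Percent inhibition taken at 1 μM. Values are mean ± SEM of three determinations.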
On the technique in general: In a radioligand displacement assay an active substance lowers the binding of a labelled ligand.

Test [4] is filed under the species Homo sapiens. Kind of test: Cytotoxicity against human U-343 MGa cells assessed as decrease in cell viability at 50 uM after 24 hrs by colorimetric viability MTS assay. It is filed as functional, cell-based. In outline:
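U343 cells in MEM with 10% FBS were seeded ~4.5 × 10³/well and grown 24 h. They were then exposed 24 h to 50 μM compound in complete medium; DMSO or EtOH vehicle was ≤1%. Viable cells were read by MTS colorimetric conversion as percent of vehicle control. Measurements in duplicate; mean ± SEM of three determinations.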

The species entered for test [5] is Homo sapiens. Kind of test: Induction of mitochondrial membrane depolarization in human U-343 MGa cells at 10 uM after 5 hrs by cell fluo-analyzer relative to control. It is filed as functional, cell-based. The procedure, abridged:
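U343 cells were seeded ~60 × 10³/well, grown 24 h, then treated 5 h with 10 μM compound; CCCP 3 μM for 15 min served as depolarized control. Floating and adherent cells were pooled and stained with MitoPotential dye for 20 min at rt, then 7-AAD for 5 min. Percent live, depolarized and dead cells was read on a Muse cytometer.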

Test [6] can be described thus: (§1) Cytotoxicity against human U-343 MGa cells assessed as inhibition of cell survival after 24 hrs by colorimetric viability MTS assay. It is filed as functional, cell-based. In outline: (§2)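 U343 cells were seeded ~4.5 × 10³/well, grown 24 h, then treated 24 h with 10 nM–100 μM compound; vehicle (DMSO or EtOH) was ≤1%. Viability by MTS conversion relative to control (100%). IC50 was taken as the concentration giving half-maximal survival inhibition. Duplicates, ≥3 experiments, mean ± SEM.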
In general terms: Tetrazolium dyes change colour on reduction, which living cells bring about.

The species named for test [7] is Homo sapiens. The test is described as §1. The format is functional, cell-based. The procedure, abridged: as §2
Test [8] addresses Platelet-derived growth factor receptor beta (Homo sapiens) (UniProt P09619). Briefly: Inhibition of human PDGFRbeta kinase at 10 uM.
Test [9] addresses Vascular endothelial growth factor receptor 2 (Homo sapiens) (UniProt P35968). Kind of test: Inhibition of human KDR kinase at 10 uM.
Test [10] addresses Vascular endothelial growth factor receptor 1 (Homo sapiens) (UniProt P17948). Kind of test: Inhibition of human FLT-1 kinase at 10 uM.
For test [11], the target named is Mast/stem cell growth factor receptor Kit (Homo sapiens) (UniProt P10721). Briefly: Inhibition of human c-kit kinase at 10 uM.
For test [12], the target named is Tyrosine-protein kinase ABL1 (Homo sapiens) (UniProt P00519). Kind of test: Inhibition of human Abl kinase at 10 uM.
The target of test [13] is Mast/stem cell growth factor receptor Kit (Homo sapiens) (UniProt P10721). Kind of test: Inhibition of human c-kit kinase at 1 uM.
Test [14] deals with Epidermal growth factor receptor (Homo sapiens) (UniProt P00533). Kind of test: Inhibition of human EGFR kinase at 10 uM.
In test [15] the target is Protein kinase C beta type (Homo sapiens) (UniProt P05771). Kind of test: Inhibition of human PKCbeta1 at 1 uM.
In test [16] the target is Proto-oncogene tyrosine-protein kinase receptor Ret (Homo sapiens) (UniProt P07949). Kind of test: Inhibition of human Ret kinase at 1 uM.
Test [17] addresses Epidermal growth factor receptor (Homo sapiens) (UniProt P00533). Briefly: Inhibition of human EGFR kinase at 1 uM.
Test [18] deals with Protein kinase C beta type (Homo sapiens) (UniProt P05771). Briefly: Inhibition of human PKCbeta2 at 10 uM.
For test [19], the target named is Platelet-derived growth factor receptor alpha (Homo sapiens) (UniProt P16234). Kind of test: Inhibition of human PDGFRalpha kinase at 1 uM.
Test [20] deals with Receptor-type tyrosine-protein kinase FLT3 (Homo sapiens) (UniProt P36888). Briefly: Inhibition of human FLT-3 kinase at 1 uM.
For test [21], the target named is Protein kinase C beta type (Homo sapiens) (UniProt P05771). Briefly: Inhibition of human PKCbeta1 at 10 uM.
Test [22] concerns the target Serine/threonine-protein kinase mTOR (Homo sapiens) (UniProt P42345). Briefly: Inhibition of human mTOR kinase at 1 uM.
Test [23] concerns the target Proto-oncogene tyrosine-protein kinase receptor Ret (Homo sapiens) (UniProt P07949). Kind of test: Inhibition of human Ret kinase at 10 uM.
Test [24] addresses Serine/threonine-protein kinase mTOR (Homo sapiens) (UniProt P42345). Kind of test: Inhibition of human mTOR kinase at 10 uM.
Test [25] concerns the target Platelet-derived growth factor receptor alpha (Homo sapiens) (UniProt P16234). Kind of test: Inhibition of human PDGFRalpha kinase at 10 uM.
The target of test [26] is Platelet-derived growth factor receptor beta (Homo sapiens) (UniProt P09619). Briefly: Inhibition of human PDGFRbeta kinase at 1 uM.
Test [27] concerns the target Vascular endothelial growth factor receptor 2 (Homo sapiens) (UniProt P35968). Briefly: Inhibition of human KDR kinase at 1 uM.
The target of test [28] is Tyrosine-protein kinase ABL1 (Homo sapiens) (UniProt P00519). Briefly: Inhibition of human Abl kinase at 1 uM.
Test [29] is filed under the species Homo sapiens. Kind of test: Agonist activity at GPCR in human U-343 MGa cell membrane assessed as increase in basal [35S]GTPgamma binding at 0.1 nM. The format is functional, cell membranes.
The target of test [30] is Receptor tyrosine-protein kinase erbB-2 (Homo sapiens) (UniProt P04626). Briefly: Inhibition of human HER2/ErbB2 kinase at 1 uM.
Test [31] is filed under the species Homo sapiens. Kind of test: Agonist activity at GPCR in human U-343 MGa cell membrane assessed as increase in basal [35S]GTPgamma binding at 100 uM. The format is functional, cell membranes.
The target of test [32] is Vascular endothelial growth factor receptor 1 (Homo sapiens) (UniProt P17948). Briefly: Inhibition of human FLT-1 kinase at 1 uM.
In test [33] the target is Receptor-type tyrosine-protein kinase FLT3 (Homo sapiens) (UniProt P36888). Kind of test: Inhibition of human FLT-3 kinase at 10 uM.
In test [34] the target is Protein kinase C beta type (Homo sapiens) (UniProt P05771). Kind of test: Inhibition of human PKCbeta2 at 1 uM.
The target of test [35] is Receptor tyrosine-protein kinase erbB-2 (Homo sapiens) (UniProt P04626). Briefly: Inhibition of human HER2/ErbB2 kinase at 10 uM.
The species named for test [36] is Homo sapiens. Kind of test: Induction of mitochondrial membrane depolarization in human U-343 MGa cells at 3 uM for 15 mins by cell fluo-analyzer relative to control. It is filed as functional, cell-based. The procedure, abridged:
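U343 cells were grown at 37 °C and 5% CO₂ in EMEM with 10% FBS, seeded at ~60 × 10³ cells/well and grown 24 h. They were then exposed to the uncoupler as a depolarized positive control. Floating and adherent cells were pooled and stained with MitoPotential dye (20 min, rt), then with 7-AAD (5 min). The Muse cytometer gave % live, depolarized and dead cells.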

Test [37] in a line: Cytotoxicity against human U-343 MGa cells assessed as inhibition of cell survival at 100 uM after 24 hrs by colorimetric viability MTS assay. It is filed as functional. The procedure, abridged: as §2

Calls of active or inactive are those of the source. The calls are words filed in the database; no cut-off is given here.

Translocator protein, sequence (P16257 whole entry, looked up): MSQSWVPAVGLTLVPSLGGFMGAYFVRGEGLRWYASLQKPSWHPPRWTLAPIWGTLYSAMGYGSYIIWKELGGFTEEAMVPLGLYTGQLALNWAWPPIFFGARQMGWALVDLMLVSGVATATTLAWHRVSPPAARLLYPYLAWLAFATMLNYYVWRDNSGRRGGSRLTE
Protein kinase C beta type (Homo sapiens), sequence (P05771 2-671 limits assumed): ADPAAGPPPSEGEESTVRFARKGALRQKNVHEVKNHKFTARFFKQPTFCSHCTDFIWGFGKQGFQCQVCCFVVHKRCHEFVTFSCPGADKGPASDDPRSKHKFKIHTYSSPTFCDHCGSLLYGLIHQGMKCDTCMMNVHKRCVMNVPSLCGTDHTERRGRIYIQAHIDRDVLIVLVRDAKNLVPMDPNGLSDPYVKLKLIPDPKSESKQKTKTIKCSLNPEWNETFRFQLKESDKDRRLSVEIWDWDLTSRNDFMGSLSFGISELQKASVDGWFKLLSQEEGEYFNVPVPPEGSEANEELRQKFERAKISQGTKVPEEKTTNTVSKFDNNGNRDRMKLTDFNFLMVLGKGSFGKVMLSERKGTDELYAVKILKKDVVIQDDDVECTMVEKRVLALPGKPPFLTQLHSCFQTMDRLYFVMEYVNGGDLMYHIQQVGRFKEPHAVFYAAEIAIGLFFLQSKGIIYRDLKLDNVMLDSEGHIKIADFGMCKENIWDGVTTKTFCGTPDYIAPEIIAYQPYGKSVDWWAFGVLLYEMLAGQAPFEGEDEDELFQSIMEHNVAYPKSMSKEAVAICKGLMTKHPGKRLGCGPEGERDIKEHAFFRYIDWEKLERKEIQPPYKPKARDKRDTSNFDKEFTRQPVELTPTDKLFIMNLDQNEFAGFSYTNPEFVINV
Platelet-derived growth factor receptor alpha (Homo sapiens), sequence (P16234 whole entry): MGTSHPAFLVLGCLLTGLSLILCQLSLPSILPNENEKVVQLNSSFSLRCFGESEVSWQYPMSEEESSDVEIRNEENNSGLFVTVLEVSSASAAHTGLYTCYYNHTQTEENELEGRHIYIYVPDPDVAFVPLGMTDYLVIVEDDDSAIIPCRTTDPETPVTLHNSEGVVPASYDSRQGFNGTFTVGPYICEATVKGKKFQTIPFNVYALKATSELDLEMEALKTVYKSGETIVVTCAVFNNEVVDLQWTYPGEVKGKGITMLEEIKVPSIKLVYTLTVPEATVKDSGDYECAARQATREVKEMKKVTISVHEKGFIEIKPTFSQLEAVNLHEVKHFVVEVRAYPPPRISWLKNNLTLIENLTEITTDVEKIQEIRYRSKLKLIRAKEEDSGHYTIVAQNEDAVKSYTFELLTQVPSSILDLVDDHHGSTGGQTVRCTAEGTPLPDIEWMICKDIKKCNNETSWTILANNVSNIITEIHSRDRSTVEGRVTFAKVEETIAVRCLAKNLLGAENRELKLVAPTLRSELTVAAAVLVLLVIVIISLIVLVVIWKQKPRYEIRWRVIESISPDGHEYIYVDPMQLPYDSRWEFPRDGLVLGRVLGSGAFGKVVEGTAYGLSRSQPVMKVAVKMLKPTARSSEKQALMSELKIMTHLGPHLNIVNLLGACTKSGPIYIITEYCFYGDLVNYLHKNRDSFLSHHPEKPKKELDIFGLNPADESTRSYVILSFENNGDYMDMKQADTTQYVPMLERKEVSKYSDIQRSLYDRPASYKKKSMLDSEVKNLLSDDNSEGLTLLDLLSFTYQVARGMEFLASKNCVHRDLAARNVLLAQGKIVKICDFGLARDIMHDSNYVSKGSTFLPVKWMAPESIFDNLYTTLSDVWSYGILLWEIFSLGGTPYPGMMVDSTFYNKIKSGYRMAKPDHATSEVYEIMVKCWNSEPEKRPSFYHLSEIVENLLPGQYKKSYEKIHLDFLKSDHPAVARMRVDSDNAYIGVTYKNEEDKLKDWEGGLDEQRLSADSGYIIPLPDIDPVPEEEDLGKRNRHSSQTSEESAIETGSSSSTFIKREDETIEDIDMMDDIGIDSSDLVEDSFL
Receptor-type tyrosine-protein kinase FLT3 (Homo sapiens), sequence (P36888 whole entry): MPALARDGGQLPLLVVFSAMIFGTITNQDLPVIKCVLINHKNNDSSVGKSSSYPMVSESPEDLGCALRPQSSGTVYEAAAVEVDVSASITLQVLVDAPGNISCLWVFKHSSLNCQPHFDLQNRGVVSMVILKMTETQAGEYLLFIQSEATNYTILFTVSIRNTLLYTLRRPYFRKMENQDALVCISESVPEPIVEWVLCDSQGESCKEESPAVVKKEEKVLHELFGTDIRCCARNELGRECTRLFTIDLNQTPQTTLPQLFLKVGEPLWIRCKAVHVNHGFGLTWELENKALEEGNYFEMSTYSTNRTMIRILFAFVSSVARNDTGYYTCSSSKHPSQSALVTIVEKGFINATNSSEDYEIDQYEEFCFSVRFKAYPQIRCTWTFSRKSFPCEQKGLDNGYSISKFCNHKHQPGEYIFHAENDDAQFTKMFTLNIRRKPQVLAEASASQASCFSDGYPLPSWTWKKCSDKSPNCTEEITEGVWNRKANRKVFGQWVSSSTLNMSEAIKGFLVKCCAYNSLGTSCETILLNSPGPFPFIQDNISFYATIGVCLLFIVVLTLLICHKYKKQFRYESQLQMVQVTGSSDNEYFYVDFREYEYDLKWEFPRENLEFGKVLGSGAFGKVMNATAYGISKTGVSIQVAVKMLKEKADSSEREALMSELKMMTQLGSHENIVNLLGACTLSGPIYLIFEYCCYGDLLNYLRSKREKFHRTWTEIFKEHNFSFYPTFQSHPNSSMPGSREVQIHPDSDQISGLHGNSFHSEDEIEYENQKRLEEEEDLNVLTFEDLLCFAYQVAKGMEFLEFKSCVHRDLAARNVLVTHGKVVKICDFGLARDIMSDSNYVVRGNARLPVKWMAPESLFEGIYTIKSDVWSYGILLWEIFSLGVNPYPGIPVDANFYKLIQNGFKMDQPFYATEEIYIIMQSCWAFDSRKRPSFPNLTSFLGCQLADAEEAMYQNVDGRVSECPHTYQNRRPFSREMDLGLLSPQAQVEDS
Vascular endothelial growth factor receptor 2 (Homo sapiens), sequence (P35968 whole entry): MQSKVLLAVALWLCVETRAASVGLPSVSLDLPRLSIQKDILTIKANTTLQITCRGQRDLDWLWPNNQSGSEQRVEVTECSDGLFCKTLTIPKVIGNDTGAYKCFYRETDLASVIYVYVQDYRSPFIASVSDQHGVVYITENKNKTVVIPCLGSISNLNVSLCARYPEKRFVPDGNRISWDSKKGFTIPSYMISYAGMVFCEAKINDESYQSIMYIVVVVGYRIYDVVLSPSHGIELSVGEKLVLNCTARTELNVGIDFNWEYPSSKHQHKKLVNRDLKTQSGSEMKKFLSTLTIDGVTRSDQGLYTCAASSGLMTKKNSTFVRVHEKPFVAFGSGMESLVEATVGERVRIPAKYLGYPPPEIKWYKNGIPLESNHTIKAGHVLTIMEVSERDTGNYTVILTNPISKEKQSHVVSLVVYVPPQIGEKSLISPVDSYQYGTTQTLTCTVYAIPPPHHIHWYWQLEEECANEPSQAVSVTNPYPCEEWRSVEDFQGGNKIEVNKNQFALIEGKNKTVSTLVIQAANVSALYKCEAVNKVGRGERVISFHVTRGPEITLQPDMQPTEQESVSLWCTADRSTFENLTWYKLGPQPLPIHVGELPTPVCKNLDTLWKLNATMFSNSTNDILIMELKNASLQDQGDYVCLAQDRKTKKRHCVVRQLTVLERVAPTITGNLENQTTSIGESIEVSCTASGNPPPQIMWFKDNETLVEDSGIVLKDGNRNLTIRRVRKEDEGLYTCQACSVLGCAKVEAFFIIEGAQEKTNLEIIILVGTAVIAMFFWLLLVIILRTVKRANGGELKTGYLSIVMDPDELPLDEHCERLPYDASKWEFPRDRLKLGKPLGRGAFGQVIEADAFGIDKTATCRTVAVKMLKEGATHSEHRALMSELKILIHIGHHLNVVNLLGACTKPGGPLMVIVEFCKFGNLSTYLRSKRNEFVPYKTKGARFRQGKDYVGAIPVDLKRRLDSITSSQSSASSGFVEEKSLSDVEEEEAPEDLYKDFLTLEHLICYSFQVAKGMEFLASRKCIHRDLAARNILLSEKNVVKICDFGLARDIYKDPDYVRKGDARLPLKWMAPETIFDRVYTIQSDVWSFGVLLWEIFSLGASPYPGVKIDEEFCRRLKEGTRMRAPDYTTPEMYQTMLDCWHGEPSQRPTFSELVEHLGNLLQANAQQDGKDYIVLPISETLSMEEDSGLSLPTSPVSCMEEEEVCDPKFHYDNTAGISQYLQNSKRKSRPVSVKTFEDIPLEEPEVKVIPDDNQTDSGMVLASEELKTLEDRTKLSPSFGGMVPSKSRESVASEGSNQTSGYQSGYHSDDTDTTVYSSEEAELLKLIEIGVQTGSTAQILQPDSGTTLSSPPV
Translocator protein (Rattus norvegicus), sequence (P16257 whole entry, looked up): as the sequence (P16257 whole entry, looked up) above

In general, Ki refers to the dissociation constant of the complex between target and ligand, obtained from inhibition or displacement. For `CCN(Cc1ccc(C)cc1)C(=O)c1nc(-c2ccccc2F)c2ccccc2n1`, the affinity in test [1], expressed as Ki, was 0.6 nM.
As for `CCN(Cc1ccc(C(=O)O)cc1)C(=O)c1nc(-c2ccccc2)c2ccccc2n1`, in test [1], the inhibition constant (Ki) stood at 719 nM.
Consider `CCC(C)N(C)C(=O)c1nc(-c2ccccc2)c2cc(Cl)ccc2n1` (stereo not given), for which the outcome in [2] was inactive.
On to `CCN(Cc1ccccc1)C(=O)c1nc(-c2ccc(C)cc2)c2ccccc2n1`, for which, in test [1], the Ki is 1.49 nM.
Same read-out and setting: with `CN(Cc1ccccc1)C(=O)c1nc(-c2ccc(Cl)cc2)c2ccccc2n1` the figure was 6.12 nM; with `CCN(Cc1ccc(O)cc1)C(=O)c1nc(-c2ccccc2)c2ccccc2n1`, 8.76 nM.
As to `CCCCN(CCCC)C(=O)c1nc(-c2ccccc2)c2ccccc2n1`, in [2], the outcome was inactive.
Consider `CCN(Cc1ccccc1)C(=O)c1nc(-c2ccc(F)cc2)c2ccccc2n1`, for which, in [1], the Ki is 1.68 nM.
As for `CCCCCCN(CCCCCC)C(=O)c1nc(-c2ccccc2Cl)c2ccccc2n1`, in test [2], the result was inactive.
In test [1], `CCN(Cc1ccc(OC)cc1)C(=O)c1nc(-c2ccccc2)c2ccccc2n1` showed a Ki of 2.77 nM.
Same read-out and setting: with `CCN(Cc1ccccc1)C(=O)c1nc(-c2ccc(Cl)cc2)c2ccccc2n1` the figure was 0.762 nM.
Same read-out and setting: the figure for `CCN(Cc1ccccc1)C(=O)c1nc(-c2ccccc2)c2cc(Cl)ccc2n1` is 24.3 nM; for `CCN(Cc1ccc([N+](=O)[O-])cc1)C(=O)c1nc(-c2ccccc2)c2ccccc2n1` it is 4.2 nM; for `CCN(Cc1ccc(C)cc1)C(=O)c1nc(-c2ccccc2)c2ccccc2n1` it is 2.57 nM.
On the same count and under the same terms, the figure for `CCN(Cc1ccccc1)C(=O)c1nc(-c2ccccc2Cl)c2ccccc2n1` is 0.235 nM; for `CCOC(=O)c1ccc(CN(CC)C(=O)c2nc(-c3ccccc3)c3ccccc3n2)cc1` it is 3.65 nM.
On to `CN(Cc1ccccc1)C(=O)c1cc2ccccc2c(-c2ccccc2Cl)n1`, for which the Ki in test [1] worked out at 0.442 nM.
With `CCCCCCN(CCCCCC)C(=O)c1nc(-c2ccccc2)c2cc(Cl)ccc2n1`, the outcome in [2] was inactive.
What is called inhibition is the relative decrease from the control value, in per cent. For `O=C(NCc1ccccc1)c1nc(-c2ccccc2Cl)c2ccccc2n1`, the inhibition in test [3] came out at 16%.
With `CCCCCCN(CCCCCC)C(=O)c1nc(-c2ccc(Cl)cc2)c2ccccc2n1`, in [2], the result was inactive.
Still for that read-out and setting: with `CCCCCN(CCCCC)C(=O)c1nc(-c2ccccc2)c2ccccc2n1` the entry was “inactive”.
What is called IC50 is the concentration that inhibits the measured activity by half. As to `CCCCCCN(CCCCCC)C(=O)c1nc(-c2ccccc2)c2ccccc2n1`, the inhibition result in [4] was “Active”. The result in test [5] was Active. Also, the result in [2] was inactive. Also, the IC50 in test [6] was found to be 17700 nM. For the same compound, the inhibition result in test [7] is “Dose-dependent effect”.
For the compound `CCC(C)N(C)C(=O)c1nc(-c2ccccc2)c2ccccc2n1` (stereo not given), in test [2], the result was inactive.
Take `CCC(C)N(C)C(=O)c1nc(-c2ccc(Cl)cc2)c2ccccc2n1` (stereo not given): in test [2], the result was inactive.
`CCC(C)N(C)C(=O)c1nc(-c2ccccc2Cl)c2ccccc2n1` (stereo not given): the outcome in test [2] was inactive.
On to `CCN(Cc1ccccc1)C(=O)c1nc(-c2ccccc2)c2ccccc2n1`, for which, in test [1], the Ki was determined as 1.13 nM.
For the compound `CN(Cc1ccccc1)C(=O)c1nc(-c2ccccc2F)c2ccccc2n1`, the affinity in [1], expressed as Ki, was 1.11 nM.
In turn, `O=C(NCc1ccccc1)c1nc(-c2ccccc2)c2ccccc2n1` returned an inhibition in test [3] of 41%.
On to `CCN(Cc1ccc(C)cc1)C(=O)c1nc(-c2ccccc2Cl)c2ccccc2n1`, for which the inhibition result in [8], in [9], in test [10], in [11], in test [12] and in test [13] was “inactive” each time. Moreover, the inhibition result in [14], in test [15], in test [16], in test [17], in test [18] and in test [19] was “inactive” in each case. Also, the inhibition result in [20], in test [21], in test [22], in test [23], in test [24] and in [25] was “inactive” each time. Moreover, the inhibition result in test [26], in test [27], in test [28], in [30], in test [32] and in test [33] was “inactive” in each case. The inhibition entry in [34] and in [35] was “inactive” in each case. The inhibition result in [4] is “Active”. Further, the result in test [5] was Active. In [1], the Ki came to 0.489 nM. For the same compound, the result in test [29] and in test [31] was inactive. In addition, in [6], the half-inhibitory concentration (IC50) was found to be 15100 nM. Also, the inhibition result in [7] was “Dose-dependent effect”.
For the compound `CCN(Cc1ccccc1)C(=O)c1nc(-c2ccccc2F)c2ccccc2n1`, the affinity in [1], expressed as Ki, was 0.888 nM.
Same read-out and setting: with `CN(Cc1ccccc1)C(=O)c1nc(-c2ccccc2)c2ccccc2n1` the figure was 3.99 nM.
Turning to `N#CC(C#N)=NNc1cccc(Cl)c1`, the result in test [36] was Active.
For `CCC(C)N(C)C(=O)c1cc2ccccc2c(-c2ccccc2Cl)n1` (stereo not given) [PK-11195], the inhibition at 100 µM in test [37] was found to be 40%. Besides, the outcome in [5] was Active.
